Active and inactive are the calls of the source.
What was measured:
[1] = molecular target: Kappa-type opioid receptor (Homo sapiens) (UniProt P41145); assay: Displacement of [3H]-U69593 from human recombinant KOR receptor expressed in stable HEK cells incubated for 90 mins by microbeta scintillation counting method; assay type: cell-based
[2] = molecular target: Histamine H1 receptor (Homo sapiens) (UniProt P35367); assay: Displacement of [3H]-Pyrilamine from human recombinant histamine H1 receptor expressed in stable HEK cells incubated for 90 mins by microbeta scintillation counting method; assay type: cell-based
Chain of Histamine H1 receptor (Homo sapiens) (P35367 whole entry): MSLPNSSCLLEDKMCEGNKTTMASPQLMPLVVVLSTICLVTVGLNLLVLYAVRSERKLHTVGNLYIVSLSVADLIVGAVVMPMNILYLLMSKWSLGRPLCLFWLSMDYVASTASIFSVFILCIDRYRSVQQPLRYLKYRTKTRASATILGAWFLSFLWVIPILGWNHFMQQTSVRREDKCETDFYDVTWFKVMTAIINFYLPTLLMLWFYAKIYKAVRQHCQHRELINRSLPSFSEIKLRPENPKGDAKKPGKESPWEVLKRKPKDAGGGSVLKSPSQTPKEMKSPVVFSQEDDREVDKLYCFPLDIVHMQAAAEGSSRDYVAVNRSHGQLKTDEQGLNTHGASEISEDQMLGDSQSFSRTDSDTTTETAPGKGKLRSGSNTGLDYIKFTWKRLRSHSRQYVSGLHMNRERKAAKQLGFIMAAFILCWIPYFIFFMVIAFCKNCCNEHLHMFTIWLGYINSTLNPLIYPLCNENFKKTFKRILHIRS

[3] = molecular target: Muscarinic acetylcholine receptor M4 (Homo sapiens) (UniProt P08173); assay: Displacement of [3H]-QNB/[3H]-NMS from human recombinant muscarinic acetylcholine M4 receptor expressed in stable CHO cells incubated for 90 mins by microbeta scintillation counting method; assay type: cell-based
[4] = molecular target: 5-hydroxytryptamine receptor 3A (Homo sapiens) (UniProt P46098); assay: Displacement of [3H]-GR65630 from human recombinant 5HT3 receptor expressed in HEKT cells at 10 uM incubated for 90 mins by microbeta scintillation counting method; assay type: cell-based
How it was run: (§1)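 Primary radioligand binding screen run by the NIMH Psychoactive Drug Screening Program, with one test level of 10 μM. The read-out was inhibition of radioligand binding at each receptor.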

[5] = molecular target: D(2) dopamine receptor (Homo sapiens) (UniProt P14416); assay: Displacement of [3H]-N-methylspiperone from human recombinant dopamine D2 receptor expressed in stable fibroblast cells incubated for 90 mins by microbeta scintillation counting method; assay type: cell-based
[6] = molecular target: Beta-3 adrenergic receptor (Homo sapiens) (UniProt P13945); assay: Displacement of [3H]-CGP12177 from human recombinant adrenergic beta3 receptor expressed in Flp-In HEK cells incubated for 90 mins by microbeta scintillation counting method; assay type: cell-based
Chain of Beta-3 adrenergic receptor (Homo sapiens) (P13945 whole entry, looked up): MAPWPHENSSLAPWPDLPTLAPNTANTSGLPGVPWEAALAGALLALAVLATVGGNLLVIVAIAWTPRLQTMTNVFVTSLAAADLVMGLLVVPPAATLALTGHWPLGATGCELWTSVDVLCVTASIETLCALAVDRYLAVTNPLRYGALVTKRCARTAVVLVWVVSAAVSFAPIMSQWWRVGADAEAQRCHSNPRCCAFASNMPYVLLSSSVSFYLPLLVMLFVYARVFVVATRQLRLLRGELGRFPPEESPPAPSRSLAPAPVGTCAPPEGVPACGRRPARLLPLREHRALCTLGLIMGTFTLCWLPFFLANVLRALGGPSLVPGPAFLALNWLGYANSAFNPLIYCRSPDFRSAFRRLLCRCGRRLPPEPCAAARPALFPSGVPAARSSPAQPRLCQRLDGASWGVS

[7] = molecular target: Sigma intracellular receptor 2 (Homo sapiens) (UniProt Q5BJF2); assay: Displacement of [3H]-[…] from human recombinant sigma2 receptor expressed in HEKT cells incubated for 90 mins by microbeta scintillation counting method; assay type: cell-based
Chain of Sigma intracellular receptor 2 (Homo sapiens) (Q5BJF2 whole entry): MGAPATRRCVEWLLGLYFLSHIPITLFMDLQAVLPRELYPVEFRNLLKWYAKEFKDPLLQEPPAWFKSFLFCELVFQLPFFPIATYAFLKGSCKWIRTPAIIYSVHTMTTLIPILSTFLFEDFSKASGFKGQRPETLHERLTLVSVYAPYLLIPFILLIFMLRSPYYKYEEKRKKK

[8] = molecular target: 5-hydroxytryptamine receptor 1E (Homo sapiens) (UniProt P28566); assay: Displacement of [3H]-5-HT from human recombinant 5HT1E receptor expressed in stable HEK cells at 10 uM incubated for 90 mins by microbeta scintillation counting method; assay type: cell-based; how it was run: as §1
Chain of 5-hydroxytryptamine receptor 1E (Homo sapiens) (P28566 whole entry): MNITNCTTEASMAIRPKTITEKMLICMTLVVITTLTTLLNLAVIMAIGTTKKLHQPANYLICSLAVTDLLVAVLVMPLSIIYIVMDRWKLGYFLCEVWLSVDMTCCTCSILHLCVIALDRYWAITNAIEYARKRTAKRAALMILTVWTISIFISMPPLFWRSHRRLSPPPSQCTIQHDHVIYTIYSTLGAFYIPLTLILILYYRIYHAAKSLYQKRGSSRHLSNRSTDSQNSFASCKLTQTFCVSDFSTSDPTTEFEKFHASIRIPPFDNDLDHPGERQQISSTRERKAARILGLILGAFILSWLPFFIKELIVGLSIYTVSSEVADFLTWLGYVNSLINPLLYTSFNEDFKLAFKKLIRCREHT

[9] = molecular target: 5-hydroxytryptamine receptor 2A (Homo sapiens) (UniProt P28223); assay: Displacement of [3H]-ketanserin from human recombinant 5HT2A receptor expressed in HEKT cells at 10 uM incubated for 90 mins by microbeta scintillation counting method; assay type: cell-based; how it was run: as §1
[10] = molecular target: D(1B) dopamine receptor (Homo sapiens) (UniProt P21918); assay: Displacement of [3H]-SCH23390 from human recombinant dopamine D5 receptor expressed in HEKT cells incubated for 90 mins by microbeta scintillation counting method; assay type: cell-based
Chain of D(1B) dopamine receptor (Homo sapiens) (P21918 whole entry): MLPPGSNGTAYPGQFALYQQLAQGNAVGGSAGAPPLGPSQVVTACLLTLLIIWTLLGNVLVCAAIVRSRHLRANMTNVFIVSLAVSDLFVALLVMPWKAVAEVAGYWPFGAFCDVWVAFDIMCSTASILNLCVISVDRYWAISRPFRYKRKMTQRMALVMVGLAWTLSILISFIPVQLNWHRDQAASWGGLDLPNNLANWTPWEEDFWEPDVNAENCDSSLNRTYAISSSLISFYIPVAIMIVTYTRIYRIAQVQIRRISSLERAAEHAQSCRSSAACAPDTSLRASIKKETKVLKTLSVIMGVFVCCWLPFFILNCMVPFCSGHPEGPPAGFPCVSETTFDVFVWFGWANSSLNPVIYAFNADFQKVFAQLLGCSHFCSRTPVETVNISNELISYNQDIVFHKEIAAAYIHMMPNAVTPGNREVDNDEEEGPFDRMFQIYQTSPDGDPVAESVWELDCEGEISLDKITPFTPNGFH

[11] = molecular target: Muscarinic acetylcholine receptor M2 (Homo sapiens) (UniProt P08172); assay: Displacement of [3H]-QNB/[3H]-NMS from human recombinant muscarinic acetylcholine M2 receptor expressed in stable CHO cells incubated for 90 mins by microbeta scintillation counting method; assay type: cell-based
[12] = molecular target: Histamine H3 receptor (Homo sapiens) (UniProt Q9Y5N1); assay: Displacement of [3H]-alpha-methylhistamine from human recombinant histamine H3 receptor expressed in Flp-In HEK cells incubated for 90 mins by microbeta scintillation counting method; assay type: cell-based
Chain of Histamine H3 receptor (Homo sapiens) (Q9Y5N1 whole entry): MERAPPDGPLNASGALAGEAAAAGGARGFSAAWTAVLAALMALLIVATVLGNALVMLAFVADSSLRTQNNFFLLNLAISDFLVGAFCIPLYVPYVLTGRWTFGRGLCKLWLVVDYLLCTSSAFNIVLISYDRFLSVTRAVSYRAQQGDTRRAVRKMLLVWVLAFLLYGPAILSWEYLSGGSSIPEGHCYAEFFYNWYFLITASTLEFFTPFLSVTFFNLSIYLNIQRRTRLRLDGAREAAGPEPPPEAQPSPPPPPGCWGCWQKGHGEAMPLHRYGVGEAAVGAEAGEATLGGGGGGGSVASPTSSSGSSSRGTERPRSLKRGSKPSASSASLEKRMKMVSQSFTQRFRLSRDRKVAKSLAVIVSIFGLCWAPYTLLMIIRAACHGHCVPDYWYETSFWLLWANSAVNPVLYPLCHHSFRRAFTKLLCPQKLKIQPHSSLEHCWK

[13] = molecular target: D(4) dopamine receptor (Homo sapiens) (UniProt P21917); assay: Displacement of [3H]-methylspiperone from human recombinant dopamine D4 receptor expressed in stable HEK cells incubated for 90 mins by microbeta scintillation counting method; assay type: cell-based
[14] = molecular target: Sigma non-opioid intracellular receptor 1 (Homo sapiens) (UniProt Q99720); assay: Displacement of [3H]-Pentazocine from human recombinant sigma1 receptor expressed in HEKT cells incubated for 90 mins by microbeta scintillation counting method; assay type: cell-based
Chain of Sigma non-opioid intracellular receptor 1 (Homo sapiens) (Q99720 whole entry): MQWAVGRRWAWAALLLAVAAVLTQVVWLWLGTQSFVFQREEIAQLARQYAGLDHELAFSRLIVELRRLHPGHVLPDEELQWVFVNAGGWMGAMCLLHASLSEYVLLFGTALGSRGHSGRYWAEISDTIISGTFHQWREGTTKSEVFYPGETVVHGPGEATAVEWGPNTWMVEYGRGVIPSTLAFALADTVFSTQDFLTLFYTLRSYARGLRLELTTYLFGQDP

[15] = molecular target: GABA-A receptor; anion channel (Rattus norvegicus) (UniProt O09028+P15431+P18506+P18508+P19969+P20236+P23574+P23576+P28471+P28473+P30191+P62813+P63079+P63138+Q91ZM7+Q9ES14); assay: Displacement of [3H]-Muscimol from GABAA receptor in rat brain incubated for 90 mins by microbeta scintillation counting method; assay type: tissue-based
[16] = molecular target: Muscarinic acetylcholine receptor M3 (Homo sapiens) (UniProt P20309); assay: Displacement of [3H]-QNB/[3H]-NMS from human recombinant muscarinic acetylcholine M3 receptor expressed in stable CHO cells incubated for 90 mins by microbeta scintillation counting method; assay type: cell-based
[17] = molecular target: Histamine H4 receptor (Homo sapiens) (UniProt Q9H3N8); assay: Displacement of [3H]-Histamine from human recombinant histamine H4 receptor expressed in HEKT cells incubated for 90 mins by microbeta scintillation counting method; assay type: cell-based
[18] = molecular target: D(1A) dopamine receptor (Homo sapiens) (UniProt P21728); assay: Displacement of [3H]-SCH23390 from human recombinant dopamine D1 receptor expressed in HEKT cells incubated for 90 mins by microbeta scintillation counting method; assay type: cell-based
[19] = molecular target: Muscarinic acetylcholine receptor M5 (Homo sapiens) (UniProt P08912); assay: Displacement of [3H]-QNB/[3H]-NMS from human recombinant muscarinic acetylcholine M5 receptor expressed in stable CHO cells incubated for 90 mins by microbeta scintillation counting method; assay type: cell-based
[20] = molecular target: Alpha-1B adrenergic receptor (Homo sapiens) (UniProt P35368); assay: Displacement of [3H]-8-OH-DPAT from human recombinant alpha1B adrenergic receptor expressed in HEKT cells at 10 uM incubated for 90 mins by microbeta scintillation counting method; assay type: cell-based; how it was run: as §1
Chain of Alpha-1B adrenergic receptor (Homo sapiens) (P35368 whole entry): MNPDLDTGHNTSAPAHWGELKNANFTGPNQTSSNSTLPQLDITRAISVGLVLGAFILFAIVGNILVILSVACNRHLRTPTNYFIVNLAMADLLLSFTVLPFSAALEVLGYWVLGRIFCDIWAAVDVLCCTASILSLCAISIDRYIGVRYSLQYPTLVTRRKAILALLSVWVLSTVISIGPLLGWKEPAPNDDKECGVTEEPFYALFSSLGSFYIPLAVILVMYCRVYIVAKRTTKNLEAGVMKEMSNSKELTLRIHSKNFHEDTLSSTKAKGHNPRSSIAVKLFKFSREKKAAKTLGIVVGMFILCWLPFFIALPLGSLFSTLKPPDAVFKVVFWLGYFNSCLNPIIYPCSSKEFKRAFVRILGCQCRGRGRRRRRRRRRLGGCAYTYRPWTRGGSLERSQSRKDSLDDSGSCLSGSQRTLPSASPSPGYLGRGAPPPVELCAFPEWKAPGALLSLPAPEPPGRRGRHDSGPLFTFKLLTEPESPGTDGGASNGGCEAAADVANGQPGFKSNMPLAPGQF

[21] = molecular target: Sodium-dependent serotonin transporter (Homo sapiens) (UniProt P31645); assay: Displacement of [3H]-citalopram from recombinant human SERT expressed in HEK cell membranes at 10 uM incubated for 90 mins by scintillation counting method; how it was run: as §1
[22] = molecular target: 5-hydroxytryptamine receptor 1D (Homo sapiens) (UniProt P28221); assay: Displacement of [3H]-5-CT from human recombinant 5HT1D receptor expressed in HEKT cells at 10 uM incubated for 90 mins by microbeta scintillation counting method; assay type: cell-based; how it was run: as §1
Chain of 5-hydroxytryptamine receptor 1D (Homo sapiens) (P28221 whole entry): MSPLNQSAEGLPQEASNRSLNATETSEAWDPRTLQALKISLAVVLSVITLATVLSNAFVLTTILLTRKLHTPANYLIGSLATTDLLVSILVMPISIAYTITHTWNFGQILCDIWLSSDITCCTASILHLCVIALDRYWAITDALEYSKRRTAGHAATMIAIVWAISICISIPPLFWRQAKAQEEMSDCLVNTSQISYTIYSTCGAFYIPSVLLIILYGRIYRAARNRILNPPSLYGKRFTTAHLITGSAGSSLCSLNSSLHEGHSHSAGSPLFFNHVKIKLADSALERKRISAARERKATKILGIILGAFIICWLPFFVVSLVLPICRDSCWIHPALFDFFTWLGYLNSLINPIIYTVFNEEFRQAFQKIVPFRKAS

[23] = molecular target: Delta-type opioid receptor (Homo sapiens) (UniProt P41143); assay: Displacement of [3H]-DADLE from human recombinant DOR receptor expressed in stable HEK cells incubated for 90 mins by microbeta scintillation counting method; assay type: cell-based
[24] = molecular target: Alpha-1D adrenergic receptor (Homo sapiens) (UniProt P25100); assay: Displacement of [3H]-8-OH-DPAT from human recombinant alpha1D adrenergic receptor at 10 uM incubated for 90 mins by microbeta scintillation counting method; how it was run: as §1
Chain of Alpha-1D adrenergic receptor (Homo sapiens) (P25100 whole entry): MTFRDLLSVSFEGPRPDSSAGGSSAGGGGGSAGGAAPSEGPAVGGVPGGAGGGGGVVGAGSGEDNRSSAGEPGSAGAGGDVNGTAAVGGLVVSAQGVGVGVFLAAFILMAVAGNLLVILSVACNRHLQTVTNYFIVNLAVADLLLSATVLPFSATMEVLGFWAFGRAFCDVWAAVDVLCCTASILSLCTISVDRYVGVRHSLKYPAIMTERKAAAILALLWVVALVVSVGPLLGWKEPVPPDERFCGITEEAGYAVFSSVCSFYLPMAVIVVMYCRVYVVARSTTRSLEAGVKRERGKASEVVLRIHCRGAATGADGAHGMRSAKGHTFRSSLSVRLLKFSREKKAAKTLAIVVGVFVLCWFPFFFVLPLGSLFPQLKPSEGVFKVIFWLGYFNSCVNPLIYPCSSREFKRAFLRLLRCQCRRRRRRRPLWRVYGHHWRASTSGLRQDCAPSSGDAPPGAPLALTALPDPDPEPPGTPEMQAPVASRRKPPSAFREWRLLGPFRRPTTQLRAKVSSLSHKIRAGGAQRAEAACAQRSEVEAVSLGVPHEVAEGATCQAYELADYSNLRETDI

Rattus norvegicus = species on record: Rattus norvegicus; assay: Displacement of [3H]-Flunitrazepam from BZP receptor in rat brain at 10 uM incubated for 90 mins by microbeta scintillation counting method; assay type: tissue-based; how it was run: as §1
[25] = molecular target: Beta-1 adrenergic receptor (Homo sapiens) (UniProt P08588); assay: Displacement of [125I]-pindolol from recombinant human beta1 adrenergic receptor expressed in CHO Flp-In cells incubated for 90 mins by microbeta scintillation counting method; assay type: cell-based
Chain of Beta-1 adrenergic receptor (Homo sapiens) (P08588 whole entry, looked up): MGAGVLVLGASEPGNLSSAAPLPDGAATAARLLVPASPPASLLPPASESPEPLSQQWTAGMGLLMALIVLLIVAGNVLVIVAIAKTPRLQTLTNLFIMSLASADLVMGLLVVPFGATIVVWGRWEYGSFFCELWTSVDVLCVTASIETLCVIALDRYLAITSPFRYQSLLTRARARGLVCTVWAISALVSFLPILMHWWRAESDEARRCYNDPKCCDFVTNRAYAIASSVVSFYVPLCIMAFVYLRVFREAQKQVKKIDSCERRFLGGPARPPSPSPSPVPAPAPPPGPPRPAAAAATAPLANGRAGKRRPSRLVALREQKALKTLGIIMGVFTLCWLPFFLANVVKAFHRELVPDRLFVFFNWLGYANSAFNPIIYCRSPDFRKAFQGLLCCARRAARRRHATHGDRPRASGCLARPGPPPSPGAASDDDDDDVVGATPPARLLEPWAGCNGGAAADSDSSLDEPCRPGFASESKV

[26] = molecular target: 5-hydroxytryptamine receptor 2B (Homo sapiens) (UniProt P41595); assay: Displacement of [3H]-LSD from human recombinant 5HT2B receptor expressed in stable HEK cells at 10 uM incubated for 90 mins by microbeta scintillation counting method; assay type: cell-based; how it was run: as §1
[27] = molecular target: Muscarinic acetylcholine receptor M1 (Homo sapiens) (UniProt P11229); assay: Displacement of [3H]-QNB/[3H]-NMS from human recombinant muscarinic acetylcholine M1 receptor expressed in stable CHO cells incubated for 90 mins by microbeta scintillation counting method; assay type: cell-based

Measured: inhibition

Chain of Kappa-type opioid receptor (Homo sapiens) (P41145 whole entry): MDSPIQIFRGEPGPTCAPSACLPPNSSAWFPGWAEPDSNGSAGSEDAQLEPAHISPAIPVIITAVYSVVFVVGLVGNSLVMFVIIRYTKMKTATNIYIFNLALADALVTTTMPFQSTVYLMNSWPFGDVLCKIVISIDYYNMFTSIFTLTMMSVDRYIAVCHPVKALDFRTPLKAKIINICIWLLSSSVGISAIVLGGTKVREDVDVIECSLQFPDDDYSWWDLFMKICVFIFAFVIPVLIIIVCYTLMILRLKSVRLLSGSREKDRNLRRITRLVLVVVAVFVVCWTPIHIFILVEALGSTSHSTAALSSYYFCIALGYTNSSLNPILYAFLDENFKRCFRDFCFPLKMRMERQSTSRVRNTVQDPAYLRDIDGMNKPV

Cn1c2cccc(=O)c-2nc2ccccc21 [PYOCYANIN]
inactive: all assays above
